Measured values as given in ChEMBL document CHEMBL4024779, “Novel Terminal Bipheny-Based Diapophytoene Desaturases (CrtN) Inhibitors as Anti-MRSA/VISR/LRSA Agents with Reduced hERG Activity” (J Med Chem, 2018).
Changes are numbered by the printed parent chain. In brackets after ≈: the same amount, converted by molar mass. Activity calls are given as the source filed them. The rule behind the calls is not given here.

Experiments:
Trichophyton rubrum = assay: In vitro antifungal activity against Trichophyton rubrum after 7 days by serial dilution method; type: functional; details: 168 h
Nannizzia gypsea = assay: In vitro antifungal activity against Microsporum gypseum after 7 days by serial dilution method; type: functional; details: 168 h
Trichophyton verrucosum = assay: In vitro antifungal activity against Trichophyton verrucosum after 7 days by serial dilution method; type: functional; details: 168 h
[1] = test system: Trichophyton mentagrophytes; assay: In vitro antifungal activity against Trichophyton mentagrophytes after 7 days by serial dilution method; type: functional; details: 168 h
[2] = Half life in human liver microsomes at 2 uM after 60 mins in presence of NADPH by LC-MS/MS method; type: ADME, microsome; details: liver microsomes
Liver = assay: In-vitro intrinsic clearance in human liver microsomes at 2 uM after 60 mins in presence of NADPH by LC-MS/MS method; type: ADME, microsome; details: 1 h
[3] = Cytotoxicity against HEK293 cells after 43 hrs by Alamar blue dye-based fluorescence assay; type: cell-based; details: human
HepG2 = assay: Cytotoxicity against human HepG2 cells after 43 hrs by Alamar blue dye-based fluorescence assay; type: cell-based; details: HepG2, 43 h
Staphylococcus aureus [4] = assay: In vivo anti-virulence activity against methicillin-resistant Staphylococcus aureus Mu50 infected in BALB/c mouse model assessed as reduction in bacterial load in heart at 0.4 mg bid for 4.5 days administered intraperitoneally 6 hrs post infection by serial dilution method; type: functional, organism-based
Staphylococcus aureus [5] = assay: In vivo anti-virulence activity against methicillin-resistant Staphylococcus aureus LRSA56 infected in BALB/c mouse model assessed as reduction in bacterial load in kidney at 0.4 mg bid for 3.5 days administered intraperitoneally 6 hrs post infection by serial dilution method relative to control; type: functional, organism-based
How it was run: (§1)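 Mice were infected by retro-orbital injection with LRSA56 (5.0 × 10^7 CFU) or LRSA202 (7.0 × 10^7 CFU). Compound was given intraperitoneally 6 h after infection. […] Log10 CFU was counted in kidneys and hearts, with groups compared by two-tailed Mann-Whitney test.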

Staphylococcus aureus [6] = assay: In vivo anti-virulence activity against methicillin-resistant Staphylococcus aureus LRSA56 infected in BALB/c mouse model assessed as reduction in bacterial load in heart at 0.4 mg bid for 3.5 days administered intraperitoneally 6 hrs post infection by serial dilution method relative to control; type: functional, organism-based; how it was run: as §1
Staphylococcus aureus [7] = assay: In vivo anti-virulence activity against methicillin-resistant Staphylococcus aureus LRSA202 infected in BALB/c mouse model assessed as reduction in bacterial load in kidney at 0.4 mg bid for 3.5 days administered intraperitoneally 6 hrs post infection by serial dilution method relative to control; type: functional, organism-based; how it was run: as §1
Staphylococcus aureus [8] = assay: In vivo anti-virulence activity against methicillin-resistant Staphylococcus aureus LRSA202 infected in BALB/c mouse model assessed as reduction in bacterial load in heart at 0.4 mg bid for 3.5 days administered intraperitoneally 6 hrs post infection by serial dilution method relative to control; type: functional, organism-based; how it was run: as §1
Staphylococcus aureus [9] = assay: In vivo anti-virulence activity against Staphylococcus aureus Mu50 infected in BALB/c mouse model assessed as reduction in bacterial load in kidney at 0.4 mg bid for 4.5 days administered […] 6 hrs post infection by serial dilution method relative to control; type: functional, organism-based
Staphylococcus aureus [10] = assay: Antibacterial activity against Staphylococcus aureus Newman after 24 hrs by broth dilution method; type: functional
[11] = target: T1, 4,4'-diapophytoene desaturase (4,4'-diaponeurosporene-forming) (Staphylococcus aureus (strain MW2), UniProt Q8NUQ6); assay: Inhibition of CrtN in methicillin-resistant Staphylococcus aureus USA400 MW2 assessed as reduction in staphyloxanthin levels after 48 hrs by spectrophotometric method-based pigment inhibition assay; parameters: species or system Staphylococcus aureus subsp. aureus MW2
T1 sequence (Q8NUQ6 whole entry): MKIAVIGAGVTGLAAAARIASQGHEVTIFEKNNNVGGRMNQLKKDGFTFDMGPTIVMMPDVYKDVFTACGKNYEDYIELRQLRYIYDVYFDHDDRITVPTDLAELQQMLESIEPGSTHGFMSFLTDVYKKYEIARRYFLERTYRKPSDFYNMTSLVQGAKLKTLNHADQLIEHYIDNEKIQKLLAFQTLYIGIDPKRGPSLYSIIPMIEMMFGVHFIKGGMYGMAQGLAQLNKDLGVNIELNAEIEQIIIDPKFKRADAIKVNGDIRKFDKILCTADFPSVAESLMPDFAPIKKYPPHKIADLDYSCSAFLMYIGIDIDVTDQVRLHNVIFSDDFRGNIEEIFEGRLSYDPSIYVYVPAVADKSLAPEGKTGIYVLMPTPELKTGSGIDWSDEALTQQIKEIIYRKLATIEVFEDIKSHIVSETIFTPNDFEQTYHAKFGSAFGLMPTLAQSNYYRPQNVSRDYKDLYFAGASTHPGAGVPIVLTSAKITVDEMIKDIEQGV

[12] = target: T2, 4,4'-diapophytoene desaturase (4,4'-diaponeurosporene-forming) (Staphylococcus aureus (strain USA300), UniProt Q2FDU6); assay: Inhibition of CrtN in methicillin-resistant Staphylococcus aureus LAC USA300 assessed as reduction in staphyloxanthin levels after 48 hrs by spectrophotometric method-based pigment inhibition assay
T2 sequence (Q2FDU6 whole entry): T1 sequence (Q8NUQ6 whole entry) with Q500R

[13] = target: T3, 4,4'-diapophytoene desaturase (4,4'-diaponeurosporene-forming) (Staphylococcus aureus (strain Mu50 / ATCC 700699), UniProt Q99R76); assay: Inhibition of CrtN in methicillin-resistant Staphylococcus aureus Mu50 assessed as reduction in staphyloxanthin levels after 48 hrs by spectrophotometric method-based pigment inhibition assay; parameters: species or system Staphylococcus aureus subsp. aureus Mu50
T3 sequence (Q99R76 whole entry): T1 sequence (Q8NUQ6 whole entry) with Q500R

[14] = Inhibition of CrtN in methicillin-resistant Staphylococcus aureus NRS271 assessed as reduction in staphyloxanthin levels after 48 hrs by spectrophotometric method-based pigment inhibition assay
[15] = Aqueous solubility of compound after 24 hrs by HPLC method; type: physicochemical
[16] = target: Voltage-gated inwardly rectifying potassium channel KCNH2 (Homo sapiens, UniProt Q12809); assay: Inhibition of human ERG expressed in CHO cells at -80 mV holding potential after 3 mins by QPatch test; type: cell-based
Voltage-gated inwardly rectifying potassium channel KCNH2, sequence (Q12809 whole entry): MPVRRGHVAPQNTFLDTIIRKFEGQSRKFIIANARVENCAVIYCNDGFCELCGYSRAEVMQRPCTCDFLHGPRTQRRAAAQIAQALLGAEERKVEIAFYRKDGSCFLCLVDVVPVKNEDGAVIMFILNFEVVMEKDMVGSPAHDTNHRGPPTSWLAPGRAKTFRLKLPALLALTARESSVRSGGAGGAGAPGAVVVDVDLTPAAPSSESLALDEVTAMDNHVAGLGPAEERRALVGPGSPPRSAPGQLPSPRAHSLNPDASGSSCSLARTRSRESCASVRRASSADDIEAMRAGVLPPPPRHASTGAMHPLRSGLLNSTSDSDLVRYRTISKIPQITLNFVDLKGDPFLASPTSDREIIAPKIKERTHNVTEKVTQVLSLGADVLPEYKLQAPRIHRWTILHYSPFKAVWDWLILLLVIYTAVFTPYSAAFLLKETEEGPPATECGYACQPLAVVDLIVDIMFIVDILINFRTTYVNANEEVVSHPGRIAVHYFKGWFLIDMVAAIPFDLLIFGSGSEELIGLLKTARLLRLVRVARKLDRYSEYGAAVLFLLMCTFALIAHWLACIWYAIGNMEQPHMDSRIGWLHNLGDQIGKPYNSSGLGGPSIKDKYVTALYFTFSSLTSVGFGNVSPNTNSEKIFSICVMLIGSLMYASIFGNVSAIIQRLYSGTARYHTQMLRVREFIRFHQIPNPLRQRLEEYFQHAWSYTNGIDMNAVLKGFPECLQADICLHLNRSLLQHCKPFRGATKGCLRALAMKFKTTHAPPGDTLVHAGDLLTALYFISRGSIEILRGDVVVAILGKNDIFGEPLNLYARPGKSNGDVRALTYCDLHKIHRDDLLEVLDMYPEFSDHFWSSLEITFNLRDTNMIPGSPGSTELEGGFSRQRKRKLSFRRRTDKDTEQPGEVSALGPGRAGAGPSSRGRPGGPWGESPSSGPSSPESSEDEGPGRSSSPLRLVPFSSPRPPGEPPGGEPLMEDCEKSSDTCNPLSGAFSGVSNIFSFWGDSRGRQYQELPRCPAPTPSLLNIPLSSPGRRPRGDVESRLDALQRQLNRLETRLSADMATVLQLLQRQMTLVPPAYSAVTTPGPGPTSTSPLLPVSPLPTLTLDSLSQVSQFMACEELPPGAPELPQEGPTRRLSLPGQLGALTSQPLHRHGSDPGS

[17] = target: T4, 4,4'-diapophytoene desaturase (4,4'-diaponeurosporene-forming) (Staphylococcus aureus (strain Newman), UniProt O07855); assay: Inhibition of Staphylococcus aureus Newman 6His-tagged CrtN expressed in Escherichia coli BL21 (DE3)/pET28a::CrtN assessed as reduction in staphyloxanthin levels using diapophytoene as substrate after overnight incubation by spectrophotometric analysis; parameters: species or system Staphylococcus aureus subsp. aureus str. Newman
T4 sequence (O07855 whole entry): T1 sequence (Q8NUQ6 whole entry) with Q500R

[18] = target: T4, 4,4'-diapophytoene desaturase (4,4'-diaponeurosporene-forming); assay: Inhibition of CrtN in Staphylococcus aureus Newman assessed as reduction in staphyloxanthin levels after 48 hrs by spectrophotometric method-based pigment inhibition assay; parameters: species or system Staphylococcus aureus subsp. aureus str. Newman

## CC(=O)N1CCN(c2ccc(OCC3COC(Cn4ccnc4)(c4ccc(Cl)cc4Cl)O3)cc2)CC1 (centres undefined) [KETOCONAZOLE]
Trichophyton rubrum
  MIC80: 0.5 µg/mL (≈ 0.941 µM)
Nannizzia gypsea
  MIC80: 2 µg/mL (≈ 3.76 µM)
Trichophyton verrucosum
  MIC80: 0.0625 µg/mL (≈ 0.118 µM)
[1]
  MIC80: 0.0625 µg/mL (≈ 0.118 µM)

## Cc1ncc2n1-c1ccc(Cl)cc1C(c1ccccc1F)=NC2 [MIDAZOLAM]
[2]
  half-life at 2 µM: 4.2 min
Liver
  CLH: 330 µL/min/mg

## C[C@@H]1[C@H](O)[C@@H](C)/C=C/C=C/C=C/C=C/C=C/C=C/C=C/[C@H](O[C@@H]2O[C@H](C)[C@@H](O)[C@H](N)[C@@H]2O)C[C@@H]2O[C@](O)(C[C@@H](O)C[C@@H](O)[C@H](O)CC[C@@H](O)C[C@@H](O)CC(=O)O[C@H]1C)C[C@H](O)[C@H]2C(=O)O [AMPHOTERICIN B]
[3]
  CC50 at 43 h: 4.2 µM
HepG2
  IC50: 3.1 µM

## CN[C@H](CC(C)C)C(=O)N[C@H]1C(=O)N[C@@H](CC(N)=O)C(=O)N[C@H]2C(=O)N[C@H]3C(=O)N[C@H](C(=O)N[C@H](C(=O)O)c4cc(O)cc(O)c4-c4cc3ccc4O)[C@H](O)c3ccc(c(Cl)c3)Oc3cc2cc(c3O[C@@H]2O[C@H](CO)[C@@H](O)[C@H](O)[C@H]2O[C@H]2C[C@](C)(N)[C@H](O)[C@H](C)O2)Oc2ccc(cc2Cl)[C@H]1O
Staphylococcus aureus [4]
  Activity: Active
Staphylococcus aureus [5]
  Activity: Active
Staphylococcus aureus [6]
  Activity: Active
Staphylococcus aureus [7]
  Activity: Active
Staphylococcus aureus [8]
  Activity: Active
Staphylococcus aureus [9]
  Activity: Active

## CC[C@H]1OC(=O)[C@H](C)[C@@H](O[C@H]2C[C@@](C)(OC)[C@@H](O)[C@H](C)O2)[C@H](C)[C@@H](O[C@@H]2O[C@H](C)C[C@H](N(C)C)[C@H]2O)[C@](C)(O)C[C@@H](C)C(=O)[C@H](C)[C@@H](O)[C@]1(C)O [ERYTHROMYCIN]
Staphylococcus aureus [10]; Staphylococcus aureus, Newman, 24 h, read-out: MIC
  MIC: 0.125 µg/mL (≈ 0.17 µM)

## CN(C/C=C/c1ccc(C(F)(F)F)cc1)Cc1cccc2ccoc12.Cl
[11]
  IC50: 0.0034 µM
[12]
  IC50: 0.0055 µM
[13]
  IC50: 0.0004 µM
[14]
  IC50: 0.0067 µM
[15]
  solubility at 24 h: 10000 µg/mL
[16]
  IC50: 3.7 µM
[17]
  IC50: 0.3 µM
Trichophyton rubrum
  MIC80: 16 µg/mL
Nannizzia gypsea
  MIC80: 32 µg/mL
Trichophyton verrucosum
  MIC80: > 64 µg/mL
[1]
  MIC80: > 64 µg/mL

## CN(C/C=C/c1ccc(Br)cc1)Cc1coc2ccccc12
[18]
  IC50: 0.0025 µM
[3]
  CC50 at 43 h: 41.9 µM
HepG2
  IC50: 33 µM

## OC(Cn1cncn1)(Cn1cncn1)c1ccc(F)cc1F [FLUCONAZOLE]
Trichophyton rubrum
  MIC80: 1 µg/mL (≈ 3.27 µM)
Nannizzia gypsea
  MIC80: 8 µg/mL (≈ 26.1 µM)
Trichophyton verrucosum
  MIC80: 2 µg/mL (≈ 6.53 µM)
[1]
  MIC80: 2 µg/mL (≈ 6.53 µM)

## C[C@@H](c1ncncc1F)[C@](O)(Cn1cncn1)c1ccc(F)cc1F [VORICONAZOLE]
Trichophyton rubrum
  MIC80: 0.0312 µg/mL (≈ 0.0895 µM)
Nannizzia gypsea
  MIC80: 0.25 µg/mL (≈ 0.716 µM)
Trichophyton verrucosum
  MIC80: 0.0312 µg/mL (≈ 0.0895 µM)
[1]
  MIC80: 0.0312 µg/mL (≈ 0.0895 µM)

## CN(C/C=C/c1cccc2ccccc12)Cc1coc2ccccc12
[18]
  IC50: > 1 µM

## CN(CCCc1ccc(-c2ccccc2)cc1)Cc1cccc2cc[nH]c12
[18]
  IC50: > 1 µM

## CCOc1ccc(/C=C/CN(C)Cc2cccc3cc[nH]c23)cc1
[18]
  IC50: 0.0648 µM

## CN(C/C=C/c1ccccc1Cl)Cc1coc2ccccc12
[18]
  IC50: 0.36 µM

## C/C(=C\c1ccc(-c2ccccc2)cc1)CN(C)Cc1coc2ccccc12
[18]
  IC50: > 1 µM

## CN(C/C=C/C1CCCCC1)Cc1cccc2cc[nH]c12
[18]
  IC50: > 1 µM

## OO [HYDROGEN PEROXIDE]
Staphylococcus aureus [10]
  MIC: 0.15%

## CN(C/C=C/c1ccccc1C(F)(F)F)Cc1coc2ccccc12
[18]
  IC50: > 1 µM

## CN(C/C=C/c1ccc2ccccc2c1)Cc1coc2ccccc12
[18]
  IC50: 0.0064 µM

## CN(C/C=C/c1ccc(C(F)(F)F)cc1F)Cc1coc2ccccc12
[18]
  IC50: 0.0092 µM

## CN(CC/C=C/c1ccc(-c2ccccc2)cc1)Cc1coc2ccccc12
[18]
  IC50: > 1 µM

## CN(C/C=C/c1ccc(C#N)cc1)Cc1coc2ccccc12
[18]
  IC50: 0.0801 µM

## CN(C/C=C/c1ccc(C(F)(F)F)cc1)Cc1csc2ccccc12
[18]
  IC50: > 1 µM

## CN(C/C=C/c1ccc([N+](=O)[O-])cc1)Cc1cccc2cc[nH]c12
[18]
  IC50: > 1 µM

## CN(C/C=C/c1cccc([N+](=O)[O-])c1)Cc1coc2ccccc12
[18]
  IC50: > 1 µM

## CN(C/C=C/c1ccc(Cl)cc1)Cc1coc2ccccc12
[18]
  IC50: 0.0049 µM
[3]
  CC50 at 43 h: 42.1 µM
HepG2
  IC50: 60.2 µM

## CN(C/C=C/c1cccc(Cl)c1)Cc1cccc2cc[nH]c12
[18]
  IC50: > 1 µM

## C/C=C/CN(C)Cc1coc2ccccc12
[18]
  IC50: 0.0913 µM

## CCN(C/C=C/c1ccc(C(F)(F)F)cc1)Cc1cccc2cc[nH]c12
[18]
  IC50: 0.118 µM

## CN(C/C=C/c1cccc2ccccc12)Cc1cccc2cc[nH]c12
[18]
  IC50: > 1 µM
